Test results: ChEMBL document CHEMBL1142417, “Studies on quinones. Part 43: Synthesis and cytotoxic evaluation of polyoxyethylene-containing 1,4-naphthoquinones” (Bioorg Med Chem, 2008)

How the values were obtained:
[1] = test system: MRC5; assay: Cytotoxicity against human MRC5 cells after 72 hrs by MTT assay; assay type: cell-based; settings: MRC5, 72 h
Summary of the method: (§1)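 Cells seeded at 50,000 cells/mL and treated one day later for 3 days with compound at 0 up to 100 µM, with DMSO at 1% final. Untreated cells served as controls. Growth was read by MTT reduction, in sextuplicate. IC50 is the concentration giving 50% growth reduction. Media: AGS in Ham F-12; MRC-5, SK-MES-1 and J82 in MEM; all with 10% FBS at 37 °C and 5% CO2.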

[2] = test system: AGS; assay: Antitumor against human AGS cells after 72 hrs by MTT assay; assay type: functional, cell-based; summary of the method: as §1
[3] = test system: SK-MES-1; assay: Antitumor against human SK-MES1 cells after 72 hrs by MTT assay; assay type: functional, cell-based; settings: SK-MES-1, 72 h; summary of the method: as §1
[4] = test system: J82; assay: Antitumor against human J82 cells after 72 hrs by MTT assay; assay type: functional, cell-based; settings: J82, 72 h; summary of the method: as §1
[5] = test system: HL-60; assay: Antitumor against human HL60 cells after 72 hrs by MTT assay; assay type: functional, cell-based; settings: HL-60, 72 h
Summary of the method: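 HL-60 leukemia cells kept in RPMI with 1 mM pyruvate and 10% heat-inactivated FBS at 37 °C and 5% CO2. They were plated at 50,000 cells/mL and exposed from day 1 for 3 days to compound at 0 up to 100 µM, with DMSO at 1% final. Untreated cells served as controls. Readout was MTT reduction in sextuplicate. IC50 is 50% growth reduction.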

Structure (SMILES)	IC50 [1]	IC50 [2]	IC50 [3]	IC50 [4]	IC50 [5]
COC1=C(Cl)C(=O)c2ccccc2C1=O	3.5 µM	9.1 µM	11.5 µM	10.1 µM	1.8 µM
O=C1C(Cl)=C(OCCOCCOC2=C(Cl)C(=O)c3ccccc3C2=O)C(=O)c2ccccc21	7.3 µM	11 µM	16.1 µM	26.6 µM	1.9 µM
O=C1C(Cl)=C(OCCOCCOCCOCCOC2=C(Cl)C(=O)c3ccccc3C2=O)C(=O)c2ccccc21	55.8 µM	54.8 µM	12.2 µM	33.9 µM	89.5 µM
O=C1C2=C(OCCOCCOCCO2)C(=O)c2ccccc21	10.1 µM	17.5 µM	7.9 µM	19.8 µM	2.6 µM
COC1=C(OC)C(=O)c2ccccc2C1=O	7.2 µM	9.1 µM	5.3 µM	16.1 µM	8.9 µM
COc1cc([C@@H]2c3cc4c(cc3[C@@H](O[C@@H]3O[C@@H]5CO[C@@H](C)O[C@H]5[C@H](O)[C@H]3O)[C@H]3COC(=O)[C@H]23)OCO4)cc(OC)c1O [ETOPOSIDE]	3.9 µM	0.36 µM	2.5 µM	2.8 µM	0.8 µM
O=C1C(Cl)=C(OCCOCCOCCOC2=C(Cl)C(=O)c3ccccc3C2=O)C(=O)c2ccccc21	4 µM	5.2 µM	7.1 µM	8.6 µM	1.3 µM
O=C1C2=C(OCCO2)C(=O)c2ccccc21	22.9 µM	19.5 µM	8.3 µM	22.3 µM	20.1 µM
O=C1C2=C(OCCOCCO2)C(=O)c2ccccc21	95.2 µM	63.2 µM	16.4 µM	39.6 µM	21.4 µM
COCCOC1=C(Cl)C(=O)c2ccccc2C1=O	3.5 µM	9.9 µM	16.7 µM	19.4 µM	1.7 µM
